{"source": "ChEMBL document CHEMBL3244170", "about": "“Synthesis and biological evaluation of 9,11-azo-13-oxa-15-hydroxyprostanoic acid, a potent inhibitor of platelet aggregation” (J Med Chem, 1979)", "key": {"Platelet [1]": {"system": "Platelet", "experiment": "Induction of 9.5 x 10^-7 M 9,11 methanoepoxy-PGH2-induced platelet aggregation in human platelet rich plasma at 10^-4 to 10^-6 M incubated for 1.5 mins at 37.5 degC"}, "Platelet [2]": {"system": "Platelet", "experiment": "Inhibition of 8.2 x 10^-4 M arachidonic acid-induced platelet aggregation in human platelet rich plasma at 10^-4 M incubated for 1.5 mins at 37.5 degC", "type": "functional", "outline": "(§1)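 Human platelet-rich plasma incubated with test agent for 1.5 min at 37.5 °C, then aggregating agent added. Aggregation followed for 5 min turbidimetrically in a dual-channel aggregometer. Baseline (0%) was set with PRP. Full scale (100%) was set at the optical density of plasma treated with the aggregating agent alone. Agents were also checked for agonist activity at 10^-4 and 10^-6 M.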"}, "Platelet [3]": {"system": "Platelet", "experiment": "Induction of 1.4 x 10^-6 M PGH2-induced platelet aggregation in human platelet rich plasma at 10^-4 to 10^-6 M incubated for 1.5 mins at 37.5 degC"}, "Platelet [4]": {"system": "Platelet", "experiment": "Induction of 8.2 x 10^-4 M arachidonic acid-induced platelet aggregation in human platelet rich plasma at 10^-4 to 10^-6 M incubated for 1.5 mins at 37.5 degC"}, "Platelet [5]": {"system": "Platelet", "experiment": "Inhibition of 2 x 10^-6 M ADP-induced platelet aggregation in human platelet rich plasma at 10^-4 to 10^-6 M incubated for 1.5 mins at 37.5 degC", "type": "functional", "outline": "as §1"}, "Platelet [6]": {"system": "Platelet", "experiment": "Inhibition of 9.5 x 10^-7 M 9,11 methanoepoxy-PGH2-induced platelet aggregation in human platelet rich plasma at 10^-4 M incubated for 1.5 mins at 37.5 degC", "type": "functional", "outline": "as §1"}, "Platelet [7]": {"system": "Platelet", "experiment": "Inhibition of 1.4 x 10^-6 M PGH2-induced platelet aggregation in human platelet rich plasma at 10^-4 M incubated for 1.5 mins at 37.5 degC", "type": "functional", "outline": "as §1"}, "Platelet [8]": {"system": "Platelet", "experiment": "Inhibition of 8.5 x 10^-7 M 9,11 methanoepoxy-PGH2-induced platelet aggregation in human platelet rich plasma incubated for 1.5 mins at 37.5 degC", "type": "functional", "conditions": "0.025 h"}, "Platelet [9]": {"system": "Platelet", "experiment": "Inhibition of 2 x 10^-6 M ADP-induced platelet aggregation in human platelet rich plasma at 10^-4 M incubated for 1.5 mins at 37.5 degC", "type": "functional", "outline": "as §1"}, "Platelet [10]": {"system": "Platelet", "experiment": "Effect on arachidonic acid metabolism in washed human platelet assessed as TxB2 level at 10^-4 M by GC-MS analysis (reference value: 14 nmol)", "type": "functional"}, "Platelet [11]": {"system": "Platelet", "experiment": "Inhibition of TxA2-induced platelet aggregation in aspirinated human platelet at 10^-4 M incubated for 1.5 mins at 37.5 degC cells preincubated with PGH2 for 15 secs", "type": "functional, cell-based", "outline": "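TxA2 was generated by stirring human platelet microsomes (0.1 mL, 1.9 mg protein/mL) with PGH2 at 37.5 °C for 15 s. The methods give PGH2 as 10^-4 M; the legend gives it as 1.4 nmol. Aspirinated PRP (0.9 mL), preincubated 1.5 min with inhibitor, was then added. Aggregation was monitored for 5 min. Boiled microsomes served as control.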"}, "Platelet [12]": {"system": "Platelet", "experiment": "Effect on arachidonic acid metabolism in washed human platelet assessed as HETE level at 10^-4 M by GC-MS analysis (reference value: 23 nmol)", "type": "functional"}, "Platelet [13]": {"system": "Platelet", "experiment": "Inhibition of 8.3 x 10^-4 M arachidonic acid-induced platelet aggregation in human platelet rich plasma incubated for 1.5 mins at 37.5 degC", "type": "functional", "conditions": "0.025 h"}, "Thromboxane-A synthase": {"target": "T1, Thromboxane-A synthase (Homo sapiens, UniProt P24557)", "T1 sequence (P24557 whole entry)": "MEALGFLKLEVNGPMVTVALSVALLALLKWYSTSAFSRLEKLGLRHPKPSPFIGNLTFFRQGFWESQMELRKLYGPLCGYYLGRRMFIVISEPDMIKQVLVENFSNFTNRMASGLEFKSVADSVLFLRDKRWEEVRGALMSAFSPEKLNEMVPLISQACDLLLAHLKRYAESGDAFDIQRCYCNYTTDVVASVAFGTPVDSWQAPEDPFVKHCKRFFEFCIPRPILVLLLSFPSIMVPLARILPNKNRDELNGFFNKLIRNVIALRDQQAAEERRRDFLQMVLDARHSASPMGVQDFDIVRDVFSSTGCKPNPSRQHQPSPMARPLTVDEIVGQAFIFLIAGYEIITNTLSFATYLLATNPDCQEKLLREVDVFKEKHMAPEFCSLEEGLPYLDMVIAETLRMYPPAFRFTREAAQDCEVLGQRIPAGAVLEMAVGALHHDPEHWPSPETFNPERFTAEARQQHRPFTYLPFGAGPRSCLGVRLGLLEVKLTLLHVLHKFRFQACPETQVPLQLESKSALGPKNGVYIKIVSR", "experiment": "Inhibition of thromboxane synthetase in intact human platelet microsomes assessed as inhibition of [1-14C]PGH2 to [1-14C]TxA2"}}, "note": "Active and inactive are the calls of the source. No cut-off for these calls is given here."}
{"smiles": "CCOC(=O)N1[C@H]2C[C@@H]([C@H](CCCCCCC(=O)O)[C@H]2O)N1C(=O)OCC", "note": "(racemic)", "values": [{"measurement": "induction of platelet aggregation", "setting": "Platelet [1]", "value": "inactive"}, {"measurement": "inhibition (INH)", "setting": "Platelet [2]", "value": 0, "unit": "%"}, {"measurement": "induction", "setting": "Platelet [3]", "value": "inactive"}, {"measurement": "induction of platelet aggregation", "setting": "Platelet [4]", "value": "inactive"}, {"measurement": "inhibition", "setting": "Platelet [5]", "value": "inactive"}, {"measurement": "inhibition (INH)", "setting": "Platelet [6]", "value": 21, "unit": "%"}]}
{"smiles": "C=CCO[C@@H]1[C@@H](CCCCCCC(=O)O)[C@@H]2C[C@@H]1N(C(=O)OCC)N2C(=O)OCC", "note": "(racemic)", "values": [{"measurement": "induction of platelet aggregation", "setting": "Platelet [1]", "value": "inactive"}, {"measurement": "inhibition (INH)", "setting": "Platelet [7]", "value": 100, "unit": "%"}, {"measurement": "inhibition (INH)", "setting": "Platelet [2]", "value": 0, "unit": "%"}, {"measurement": "induction", "setting": "Platelet [3]", "value": "inactive"}, {"measurement": "IC50", "setting": "Platelet [8]", "value": 36, "unit": "µM"}, {"measurement": "induction of platelet aggregation", "setting": "Platelet [4]", "value": "inactive"}, {"measurement": "inhibition (INH)", "setting": "Platelet [9]", "value": 0, "unit": "%"}, {"measurement": "inhibition", "setting": "Platelet [5]", "value": "inactive"}, {"measurement": "inhibition (INH)", "setting": "Platelet [6]", "value": 88, "unit": "%"}]}
{"smiles": "CCCCCC(O)CO[C@@H]1[C@@H](CCCCCCC(=O)O)[C@@H]2C[C@@H]1N(C(=O)OCC)N2C(=O)OCC", "note": "(mixture of isomers)", "values": [{"measurement": "induction of platelet aggregation", "setting": "Platelet [1]", "value": "inactive"}, {"measurement": "inhibition (INH)", "setting": "Platelet [2]", "value": 0, "unit": "%"}, {"measurement": "induction", "setting": "Platelet [3]", "value": "inactive"}, {"measurement": "induction of platelet aggregation", "setting": "Platelet [4]", "value": "inactive"}, {"measurement": "inhibition", "setting": "Platelet [5]", "value": "inactive"}, {"measurement": "inhibition (INH)", "setting": "Platelet [6]", "value": 20, "unit": "%"}]}
{"smiles": "CCCCCC(O)CO[C@@H]1[C@@H](CCCCCCC(=O)O)[C@@H]2C[C@@H]1N=N2", "note": "(mixture of isomers)", "values": [{"measurement": "Activity", "setting": "Platelet [10]", "value": 0, "unit": "nmol"}, {"measurement": "induction of platelet aggregation", "setting": "Platelet [1]", "value": "inactive"}, {"measurement": "inhibition", "setting": "Platelet [11]", "value": "Active"}, {"measurement": "Activity", "setting": "Platelet [12]", "value": 27, "unit": "nmol"}, {"measurement": "inhibition (INH)", "setting": "Platelet [7]", "value": 100, "unit": "%"}, {"measurement": "inhibition (INH)", "setting": "Platelet [2]", "value": 100, "unit": "%"}, {"measurement": "IC50", "setting": "Platelet [13]", "value": 31, "unit": "µM"}, {"measurement": "induction", "setting": "Platelet [3]", "value": "inactive"}, {"measurement": "IC50", "setting": "Thromboxane-A synthase", "value": 1000, "unit": "nM"}, {"measurement": "IC50", "setting": "Platelet [8]", "value": 5.5, "unit": "µM"}, {"measurement": "induction of platelet aggregation", "setting": "Platelet [4]", "value": "inactive"}, {"measurement": "inhibition (INH)", "setting": "Platelet [9]", "value": 0, "unit": "%"}, {"measurement": "inhibition", "setting": "Platelet [5]", "value": "inactive"}, {"measurement": "inhibition (INH)", "setting": "Platelet [6]", "value": 100, "unit": "%"}]}
{"smiles": "C=CCO[C@@H]1[C@@H](CCCCCCC(=O)O)[C@@H]2C[C@@H]1N=N2", "note": "(racemic)", "values": [{"measurement": "induction of platelet aggregation", "setting": "Platelet [1]", "value": "inactive"}, {"measurement": "inhibition (INH)", "setting": "Platelet [2]", "value": 0, "unit": "%"}, {"measurement": "induction", "setting": "Platelet [3]", "value": "inactive"}, {"measurement": "induction of platelet aggregation", "setting": "Platelet [4]", "value": "inactive"}, {"measurement": "inhibition", "setting": "Platelet [5]", "value": "inactive"}, {"measurement": "inhibition (INH)", "setting": "Platelet [6]", "value": 20, "unit": "%"}]}
